Experimental data gathered from unrelated publications.
Lines come from different studies, so protocols differ.
CSF1R: Macrophage colony-stimulating factor 1 receptor (CSF1R, Homo sapiens, UniProt P07333)
CSF1R autoinhibited: Macrophage colony-stimulating factor 1 receptor, autoinhibited (CSF1R, Homo sapiens, UniProt P07333)
CSF1R Y969C: Macrophage colony-stimulating factor 1 receptor (CSF1R, Homo sapiens, UniProt P07333, Y969C)

SMILES | target | observed | action | method | concentration | quantity | result
CN(C)C1CCN(CC#Cc2nn(C3CCCC3)c3nc(NCc4ccccc4)ncc23)C1 (stereo not shown) | CSF1R | enzyme activity | inhibitor | FRET | 0.1 µM | inhibition | 44%
Nc1ncnc2occ(-c3ccc(NC(=O)Nc4cc(C(F)(F)F)ccc4F)cc3)c12 | CSF1R autoinhibited | cell-free assay |  |  | 20 µM | remaining signal | 0.95%
O=C1NC(=O)c2cc(Nc3ccc(F)cc3)c(Nc3ccc(F)cc3)cc21 | CSF1R | cell-free assay |  |  | 0.5 µM | remaining signal | 104%
Cc1ccc(C(=O)NCc2ccsc2)cc1C#Cc1cn(C(C)C)c2ncnc(N)c12 | CSF1R | enzyme activity | inhibitor |  | 1 µM | activity vs control | 8%
COc1cc(-c2cn(C3CCc4c(F)cccc4N(CC(F)(F)F)C3=O)nn2)ccc1-n1cnc(C)c1 (stereo not shown) | CSF1R autoinhibited | cell-free assay |  | competition with immobilised ligand | 1 µM | remaining binding | 100%
CNC(=O)c1cc2c(Oc3ccc(NC(=O)C4(C(=O)Nc5ccc(F)cc5)CC4)cc3)ccnc2cc1OC | CSF1R | enzyme activity | inhibitor | radiometric | 1 µM | inhibition | 98%
CCCOc1ccc([C@H]2[C@H](C(=O)O)[C@@H](c3ccc4c(c3)OCO4)CN2CC(=O)Nc2c(CC)cccc2CC)cc1 | CSF1R autoinhibited | cell-free assay |  | competition with immobilised ligand | 1 µM | remaining binding | 61%
COc1cc2ncnc(Nc3ccc(Oc4ccccc4)cc3C)c2cc1OC | CSF1R | enzyme activity | inhibitor |  | 1 µM | inhibition | 24%
CCN(CC)c1ccc(C2=NNC(=O)CC2C)cc1[N+](=O)[O-] (stereo not shown) | CSF1R | enzyme activity | inhibitor |  | 10 µM | remaining activity | 114%
Cc1cnc(NC2CCOCC2)nc1-n1cnc(C(=O)NC(CN)c2cc(F)cc(Cl)c2)c1 (stereo not shown) | CSF1R | enzyme activity | inhibitor | radiometric | 1 µM | remaining activity | 103%
CCN(CC)CCNC(=O)c1c(C)[nH]c(/C=C2\C(=O)Nc3ccc(F)cc32)c1C | CSF1R | cell-free assay |  |  | 10 µM | inhibition | 98%
N#CCCc1ccc2c(c1)-c1[nH]c3ccc([N+](=O)[O-])cc3c1CC(=O)N2 | CSF1R | cell-free assay |  |  | 0.5 µM | remaining signal | 43.4%
O=C(N1CCS(=O)(=O)CC1)N1C[C@H](c2ccc(OC(F)(F)F)cc2)C[C@H](c2nc(C3CC3)no2)C1 | CSF1R | cell-free assay |  | competition with immobilised ligand | 1 µM | remaining binding | 100%
O=C1Nc2ccc(Cl)cc2C1=Cc1cc(Cl)c(O)c(Cl)c1 | CSF1R | cell-free assay |  |  | 0.5 µM | remaining signal | 77.9%
CN(CCCC(F)(F)F)c1nccc(-c2cnn3ncccc23)n1 | CSF1R autoinhibited | binding |  |  | 1 µM | remaining binding | 100%
CC/C(=N\NC(=O)NCc1cccc(O)c1)c1ccc(O)c(C)c1O | CSF1R | enzyme activity | inhibitor |  | 0.1 µM | inhibition | -4.4%
Cc1ccc(NC(=O)c2ccc(C)c(C(F)(F)F)c2)cc1C#Cc1nn(C2CCC(O)CC2)c2ncnc(N)c12 (stereo not shown) | CSF1R Y969C | cell-free assay |  |  | 10 µM | remaining signal | 13%

SMILES | target | observed | action | method | concentration | quantity | result
CS(=O)(=O)N1CCCC(NC(=O)[C@H](CCC2CCCCC2)NC(=O)c2ccc(CNC(=O)c3cnc4ccccn34)cc2)C1 (stereo partly shown) | CSF1R autoinhibited | cell-free assay |  | competition with immobilised ligand | 0.1 µM | remaining binding | 100%
COc1cc2nccc(Oc3ccc(NC(=O)c4c5n(n(-c6ccc(F)cc6)c4=O)CCCC5)cc3)c2cc1OC | CSF1R | enzyme activity | inhibitor |  | 0.1 µM | inhibition | 38%
Cc1cc(NC(=O)c2cccc3cc(-c4cccc5[nH]nc(N)c45)ccc23)ccc1F | CSF1R | enzyme activity | inhibitor |  | 0.1 µM | activity vs control | 7%
C[C@@H]1CCN(c2nccc(-c3cnn4ncccc34)n2)C1 | CSF1R | binding |  |  | 1 µM | remaining binding | 100%
CCCCN(CCCC)C(=O)CN1C[C@@H](c2cc(OC)c3c(c2)OCO3)[C@H](C(=O)O)[C@H]1CC(C)(C)CCC | CSF1R autoinhibited | cell-free assay |  | competition with immobilised ligand | 1 µM | remaining binding | 100%
O=C(Nc1cnn(-c2csc(C(=O)NC3COC3)c2)c1)Nc1c(F)cccc1Cl | CSF1R | enzyme activity | inhibitor |  | 5 µM | remaining activity | 98.9%
CN(C)c1nccc(-c2cnc3ncccn23)n1 | CSF1R autoinhibited | binding |  |  | 1 µM | remaining binding | 65%
Oc1ccc(-c2nc(-c3ccncc3)c(-c3ccc(F)cc3)[nH]2)cc1 | CSF1R | cell-free assay |  |  | 0.5 µM | remaining signal | 96.9%
CCOC(=O)c1cc2cc(-c3cc(C(=O)NCc4ccc(C(=O)O)cc4)nn3C)ccc2[nH]1 | CSF1R autoinhibited | cell-free assay |  | competition with immobilised ligand | 0.1 µM | remaining binding | 94%
CC(C)(C)c1nc(-c2cccc(NS(=O)(=O)c3c(F)cccc3F)c2F)c(-c2ccnc(N)n2)s1 | CSF1R | enzyme activity | inhibitor | radiometric | 1 µM | remaining activity | 109%
CCCOc1ccc(OC)c(F)c1C(=O)c1ccc(C(=O)N[C@@H]2CNC[C@H]2NC(=O)c2ccc3[nH]ncc3c2)cc1 | CSF1R Y969C | enzyme activity | inhibitor |  | 10 µM | remaining activity | 57%
N[C@@H]1CCN(c2nccc(-c3cnn4ncccc34)n2)C1 | CSF1R autoinhibited | binding |  |  | 1 µM | remaining binding | 100%
CCS(=O)(=O)c1cc2cc(C[C@@](O)(CC(C)(C)c3ccc(F)cc3C(N)=O)C(F)(F)F)[nH]c2cn1 | CSF1R autoinhibited | cell-free assay |  | competition with immobilised ligand | 1 µM | remaining binding | 94%
COc1ccnn2ncc(-c3ccnc(N(C)C)n3)c12 | CSF1R autoinhibited | binding |  |  | 1 µM | remaining binding | 91%
c1ccc(-c2n[nH]c3c2oc2ccccc23)cc1 | CSF1R | cell-free assay |  |  | 0.5 µM | remaining signal | 78.1%
CO[C@@H](C)c1c(Nc2ccc([C@@H](N(C)C(=O)C3CCS(=O)(=O)CC3)C(F)(F)F)cc2)cnc2cc(Cl)nn12 | CSF1R autoinhibited | cell-free assay |  | competition with immobilised ligand | 1 µM | remaining binding | 88%
CS(=O)(=O)Nc1cccc(-c2csc(NC(=O)CSc3nc4nccnc4c(=O)n3CCc3ccccc3)n2)c1 | CSF1R | enzyme activity | inhibitor |  | 10 µM | inhibition | 8%
